High-throughput results as filed in PubChem BioAssay.
This is a sample that favours compounds with a hit; in the whole collection about 3% have one here.
PfG6PD inh = PfG6PD (Plasmodium falciparum) enzyme inhibition. PfGluPho enzyme, NADPH resazurin-diaphorase fluorescence. inhibition, % at 20 µM. 0.78% of 350,000 active. AID 504690;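 active = inhibition reaching at least a set limit at 20 µM in the primary screen, cut at about 59% in these data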
MC4R barr agon = agonists of human melanocortin 4 receptor (MC4R) beta-arrestin | P32245 | activation, % at 8.9 µM | U2OS MC4R beta-arrestin complementation, luminescence; percent of melanotan II response, DMSO zero | 0.98% of 360,000 active;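 active = activation above a per-plate cutoff, the mean activation of sample wells on that plate plus 3 SD, cut at about 8% in these data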
ABHD5 PLIN5 PPI = ABHD5-PLIN5 protein interaction inhibition; Q00G26+Q8WTS1; Split G. princeps luciferase complementation, luminescence, 4 h; inhibition, % at 4 µM; 0.78% of 360,000 active; AID 602281;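 active = inhibition above the mean inhibition across every tested compound plus 3 SD, cut at about 22% in these data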
Beta2AR agonist = activates human beta-2 adrenergic receptor causing internalization | AID 504454 | P07550 | Am2.2-beta2AR cells, FAP receptor internalization, flow cytometry | 0.43% of 340,000 active | response, % (test concentration not listed);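 active = response above a set limit, near 3 SD of response in nonfluorescent compounds, cut at about 42% in these data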
Target sequence (P07550 whole entry, looked up): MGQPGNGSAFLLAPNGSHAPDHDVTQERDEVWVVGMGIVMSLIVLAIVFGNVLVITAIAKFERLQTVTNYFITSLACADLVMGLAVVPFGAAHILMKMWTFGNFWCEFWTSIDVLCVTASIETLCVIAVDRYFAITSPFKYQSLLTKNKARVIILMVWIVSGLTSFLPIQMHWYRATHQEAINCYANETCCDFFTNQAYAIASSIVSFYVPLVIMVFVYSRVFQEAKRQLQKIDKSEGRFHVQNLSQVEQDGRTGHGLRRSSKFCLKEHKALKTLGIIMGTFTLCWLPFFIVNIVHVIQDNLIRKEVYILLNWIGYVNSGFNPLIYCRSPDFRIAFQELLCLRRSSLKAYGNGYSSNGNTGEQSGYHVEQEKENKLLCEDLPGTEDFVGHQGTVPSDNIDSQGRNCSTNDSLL
MC4R antag cAMP = antagonists of human melanocortin 4 receptor (MC4R) | AID 540295 | 0.48% of 360,000 active | MC4R-expressing cells, MTII-stimulated cAMP, LANCE TR-FRET | P32245 | inhibition, % at 6.5 µM;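 active = inhibition above its plate's cutoff, the mean of tested wells on that plate plus 3 SD, cut at about 29% in these data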
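Test system: U2OS cells stably expressing human melanocortin 4 receptor (MC4R); also added: Melanotan II challenge; compound: 6.5 µM single dose; timing: 30-min compound preincubation, 1-h Melanotan II challenge, 1-h detection, room temperature; signal: Eu-cAMP/anti-cAMP TR-FRET, emission 671 nm; repeats: one well per compound, no replicates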
MC4R barr conf = human MC4R beta-arrestin agonism confirmation | shares compounds with MC4R barr agon | U2OS MC4R beta-arrestin recruitment, luminescence; scaled DMSO 0%, Melanotan II 100% | activation, % at 8.9 µM | 31% of 2,400 active;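 active = mean activation across replicates above the hit cutoff set in the earlier primary screen, cut at about 8% in these data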
MOR-DOR barr ag = activates mu-delta opioid heterodimer, MC4R agonist counter-screen; shares compounds with MC4R barr agon; 5.8% of 2,400 active; activation, % at 9.2 µM; U2OS PathHunter beta-arrestin, beta-gal luminescence; percent of deltorphin B response, DMSO zero; AID 602194;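 active = mean activation across replicates exceeds the hit threshold derived in the earlier primary screen, cut at about 18% in these data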
Numbers stand for hits.

For O=C(Nc1ccc(N2CCOCC2)cc1N1CCOCC1)c1ccc(Cl)cc1 the results were PfG6PD inh inactive, MC4R barr agon inactive, ABHD5 PLIN5 PPI inactive, Beta2AR agonist inactive and MC4R antag cAMP inactive.
For CC(CCc1ccccc1)NC(=O)c1ccc(NC(=O)c2ccc(Cl)cc2Cl)cc1 (configuration not stated) the results were PfG6PD inh inactive, MC4R barr agon 9.9, ABHD5 PLIN5 PPI inactive, Beta2AR agonist inactive, MC4R antag cAMP inactive, MC4R barr conf inactive and MOR-DOR barr ag inactive.
CC(C)c1ccc(/C=N/n2nnnc2Nc2ccccc2)cc1 was read as PfG6PD inh inactive, MC4R barr agon 10.7, ABHD5 PLIN5 PPI inactive, Beta2AR agonist inactive, MC4R antag cAMP inactive, MC4R barr conf 14.6 and MOR-DOR barr ag inactive.
Screening COC(=O)c1cn(CCOc2ccc(C)cc2)c2ccccc12 returned PfG6PD inh inactive, MC4R barr agon inactive, ABHD5 PLIN5 PPI inactive, Beta2AR agonist inactive and MC4R antag cAMP inactive.
COc1ccc2[nH]c(C)cc(=O)c2c1 was read as PfG6PD inh inactive, MC4R barr agon inactive, ABHD5 PLIN5 PPI inactive, Beta2AR agonist inactive and MC4R antag cAMP inactive.
CC(C)(C)OC(=O)N[C@@H](Cc1ccccc1)c1nnc(SCC(=O)c2ccc(Cl)cc2)o1 was read as PfG6PD inh inactive, MC4R barr agon 35, ABHD5 PLIN5 PPI inactive, Beta2AR agonist inactive, MC4R antag cAMP inactive, MC4R barr conf inactive and MOR-DOR barr ag inactive.
For CCOC(=O)C1=CCN(S(=O)(=O)c2ccccc2Br)C1c1cccc(C)c1 (configuration not stated) the results were ABHD5 PLIN5 PPI inactive.
Screening CC(=O)Nc1cc(-c2cccc(F)c2)cn2c(-c3ccc(F)c(Cl)c3)cnc12 returned MC4R barr agon 15.8, ABHD5 PLIN5 PPI inactive, MC4R antag cAMP inactive, MC4R barr conf 19.1 and MOR-DOR barr ag inactive.
Screening CC(=O)c1cccc(-c2cnc3c(NC=O)cc(-c4ccccc4)cn23)c1 returned MC4R barr agon 9.6, ABHD5 PLIN5 PPI inactive, MC4R antag cAMP inactive, MC4R barr conf 13 and MOR-DOR barr ag inactive.
Screening COCCCn1c(=O)/c(=C\c2ccc(OC(F)F)c(OC)c2)s/c1=C(/C#N)C(N)=O returned PfG6PD inh inactive, MC4R barr agon 12, ABHD5 PLIN5 PPI inactive, Beta2AR agonist inactive, MC4R antag cAMP inactive, MC4R barr conf inactive and MOR-DOR barr ag inactive.
For O=C(CCCC(=O)N(c1ccc2c(c1)OCCO2)C(C(=O)NC1CCCCC1)c1ccc(Cl)cc1)Nc1ccccn1 (configuration not stated) the results were PfG6PD inh inactive, MC4R barr agon inactive, ABHD5 PLIN5 PPI inactive, Beta2AR agonist inactive and MC4R antag cAMP inactive.
CCOc1ccc(N(CC(=O)Nc2ccc(F)c(F)c2)S(=O)(=O)c2c(C)noc2C)cc1 was read as PfG6PD inh inactive, MC4R barr agon 9.6, ABHD5 PLIN5 PPI inactive, Beta2AR agonist inactive, MC4R antag cAMP inactive, MC4R barr conf inactive and MOR-DOR barr ag inactive.
Screening COc1ccc(C(=O)Nc2c(F)c(F)c(F)c(F)c2F)cc1OC returned ABHD5 PLIN5 PPI inactive.
`Cc1cccc(SCC(=O)Nc2ccccc2[N+](=O)[O-])c1` gave PfG6PD inh inactive, MC4R barr agon inactive, ABHD5 PLIN5 PPI inactive, Beta2AR agonist inactive and MC4R antag cAMP inactive.
Screening CC(C)(C)c1ccc(C(=O)NC(=O)COC(=O)c2ccco2)cc1 returned PfG6PD inh inactive, MC4R barr agon 13.3, ABHD5 PLIN5 PPI inactive, Beta2AR agonist inactive, MC4R antag cAMP inactive, MC4R barr conf inactive and MOR-DOR barr ag inactive.
CC(C)C(O)(C#CCN1CCCCC1)C(C)C was read as PfG6PD inh inactive, MC4R barr agon inactive, ABHD5 PLIN5 PPI inactive, Beta2AR agonist inactive and MC4R antag cAMP inactive.
`Cc1ccc2oc(-c3ccc(NC(=O)CC(C)C)cc3)nc2c1` gave PfG6PD inh inactive, MC4R barr agon 14.2, ABHD5 PLIN5 PPI inactive, Beta2AR agonist inactive, MC4R antag cAMP inactive, MC4R barr conf inactive and MOR-DOR barr ag inactive.
Screening O=c1cnc2cc([N+](=O)[O-])ccc2[nH]1 returned PfG6PD inh inactive, MC4R barr agon inactive, ABHD5 PLIN5 PPI inactive, Beta2AR agonist inactive and MC4R antag cAMP inactive.
`Cc1ccc(F)cc1NC(=O)C1C2CCC(O2)C1C(=O)O` (configuration not stated) gave PfG6PD inh inactive, MC4R barr agon inactive, ABHD5 PLIN5 PPI inactive, Beta2AR agonist inactive and MC4R antag cAMP inactive.
`O=C(CSc1ncnc2c1cnn2-c1ccccc1)Nc1ccccc1` gave PfG6PD inh inactive, MC4R barr agon 18, ABHD5 PLIN5 PPI inactive, Beta2AR agonist inactive, MC4R antag cAMP inactive, MC4R barr conf inactive and MOR-DOR barr ag inactive.
Screening Cc1ccc(Cn2cccc2/C=N/NC(=S)Nc2ccc(C)cc2)cc1 returned PfG6PD inh inactive, MC4R barr agon 21, ABHD5 PLIN5 PPI inactive, Beta2AR agonist inactive, MC4R antag cAMP inactive, MC4R barr conf 8.8 and MOR-DOR barr ag inactive.
Screening O=C(CSc1nnnn1-c1ccccc1)Nc1nsc(-c2ccc(Cl)cc2)n1 returned PfG6PD inh inactive, MC4R barr agon 16.2, ABHD5 PLIN5 PPI inactive, Beta2AR agonist inactive, MC4R antag cAMP inactive, MC4R barr conf inactive and MOR-DOR barr ag inactive.
`O=c1[nH]c2ccc(Cl)cc2c(O)c1-c1ccccc1` gave PfG6PD inh inactive, MC4R barr agon inactive, ABHD5 PLIN5 PPI inactive, Beta2AR agonist inactive and MC4R antag cAMP inactive.
Screening COc1ccc2cc(-c3cc(C(=O)OCC(=O)Nc4c(C)n(C)n(-c5ccccc5)c4=O)c4ccccc4n3)ccc2c1 returned PfG6PD inh inactive, MC4R barr agon 21, ABHD5 PLIN5 PPI inactive, Beta2AR agonist inactive, MC4R antag cAMP inactive, MC4R barr conf inactive and MOR-DOR barr ag inactive.
Nc1c(N2CCCC2)cc(Cl)c2nonc12 was read as PfG6PD inh inactive, MC4R barr agon inactive, ABHD5 PLIN5 PPI inactive, Beta2AR agonist inactive and MC4R antag cAMP inactive.
CCc1c(C(=O)OCc2ccccc2)[nH]c(C)c1C was read as PfG6PD inh inactive, MC4R barr agon inactive, ABHD5 PLIN5 PPI inactive, Beta2AR agonist inactive and MC4R antag cAMP inactive.
`COc1cc(SC)ccc1C(=O)Nc1ccncc1` gave PfG6PD inh inactive, MC4R barr agon inactive, ABHD5 PLIN5 PPI inactive, Beta2AR agonist inactive and MC4R antag cAMP inactive.
O=C(O)Cn1c2ccccc2c2ccccc21 was read as PfG6PD inh inactive, MC4R barr agon inactive, ABHD5 PLIN5 PPI inactive, Beta2AR agonist inactive and MC4R antag cAMP inactive.
Screening C=CCn1c(O)c(C2=c3ccccc3=NC2=O)s/c1=N/c1nccs1 returned PfG6PD inh inactive, MC4R barr agon 10.4, ABHD5 PLIN5 PPI inactive, Beta2AR agonist inactive, MC4R antag cAMP inactive, MC4R barr conf inactive and MOR-DOR barr ag inactive.
